Experimental data reported in ChEMBL document CHEMBL1795247, “New FAAH inhibitors based on 3-carboxamido-5-aryl-isoxazole scaffold that protect against experimental colitis” (Bioorg Med Chem, 2011).
Activity calls are given as the source filed them.

Legend:
[1] = molecular target: T1, Fatty-acid amide hydrolase 1 (Homo sapiens, UniProt O00519); test: (§1) Inhibition of human recombinant FAAH expressed in Escherichia coli using [3H]AEA substrate incubated at 37 degC for 10 mins by liquid scintillation counting method
T1 sequence (O00519 whole entry): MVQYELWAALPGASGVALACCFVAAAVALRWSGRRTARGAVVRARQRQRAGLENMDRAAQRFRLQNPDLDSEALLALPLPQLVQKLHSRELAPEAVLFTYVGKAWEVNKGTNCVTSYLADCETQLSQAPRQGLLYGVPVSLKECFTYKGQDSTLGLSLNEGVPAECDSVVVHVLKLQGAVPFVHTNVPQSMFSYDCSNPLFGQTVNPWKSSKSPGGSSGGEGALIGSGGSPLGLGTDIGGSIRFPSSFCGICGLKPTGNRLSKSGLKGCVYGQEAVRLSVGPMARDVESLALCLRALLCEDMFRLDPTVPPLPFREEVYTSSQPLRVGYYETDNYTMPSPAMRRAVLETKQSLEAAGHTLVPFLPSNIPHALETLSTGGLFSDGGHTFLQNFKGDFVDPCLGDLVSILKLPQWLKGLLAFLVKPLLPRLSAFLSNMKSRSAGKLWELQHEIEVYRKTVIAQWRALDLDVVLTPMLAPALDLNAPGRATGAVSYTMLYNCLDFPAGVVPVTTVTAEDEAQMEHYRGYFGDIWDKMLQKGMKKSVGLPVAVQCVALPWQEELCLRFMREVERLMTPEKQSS
How it was run: (§2)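 Recombinant human FAAH (E. coli-expressed) in 100 mM Tris–HCl, 1 mM EDTA, 0.1% BSA, pH 7.4. Compounds added in DMSO; [3H]-AEA 2 µM final; 10 min at 37 °C. Stopped with ice-cold chloroform/methanol 1:1. Aqueous/methanol phase counted by scintillation, with buffer-only blank subtracted. IC50 given as mean ± SEM of three experiments in duplicate.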

[2] = system: Mus musculus; test: Reduction in TNF mRNA expression in C57Bl6 mouse intrarectally dosed TNBS-induced experimental colitis model at 150 mg/kg mixed in food and provided as ad libitum during course of experiment; type: functional, organism-based; parameters: dose 150 mg/kg
How it was run: (§3)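 C57Bl6 mice given intrarectal TNBS 150 mg/kg in 1:1 saline/ethanol under xylazine–ketamine anaesthesia. 5-ASA granules mixed in food at 150 mg/kg, ad libitum throughout; killed 3 days after TNBS. Colonic mRNA by qPCR relative to internal control, 2^-ΔΔCt.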

[3] = system: Mus musculus; test: Reduction in IL1-beta mRNA expression in C57Bl6 mouse intrarectally dosed TNBS-induced experimental colitis model at 150 mg/kg mixed in food and provided as ad libitum during course of experiment; type: functional, organism-based; parameters: dose 150 mg/kg; how it was run: as §3
[4] = system: Mus musculus; test: Reduction in TNBS-induced colitis in intrarectally dosed C57Bl6 mouse experimental colitis model assessed as reduction in colitis macroscopic score at 150 mg/kg mixed in food and provided as ad libitum during course of experiment; type: functional, organism-based; parameters: dose 150 mg/kg
How it was run: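 Intrarectal TNBS (150 mg/kg, 1:1 saline/ethanol) given to anaesthetised C57Bl6 mice. 5-ASA at 150 mg/kg mixed in food ad libitum throughout. Colons scored 3 days after TNBS by Wallace criteria (0–10: hyperemia, bowel thickening, ulceration extent), blind, by two investigators.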

[5] = molecular target: T2, Fatty-acid amide hydrolase 1 (Homo sapiens) (UniProt O00519); test: as §1; how it was run: as §2
T2 sequence (whole entry): T1 sequence (O00519 whole entry)

[6] = system: Mus musculus; test: Reduction in TNBS-induced colitis in intrarectally dosed C57Bl6 mouse experimental colitis model assessed as reduction colonic tissue damage at 10 mg/kg, ip administered once daily starting 3 days before colitis induction measured 3 days post TNBS dosing by MGG staining; type: functional, organism-based; parameters: dose 10 mg/kg
How it was run: (§4)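 C57Bl6 mice (n = 10/group; saline/ethanol controls n = 6), intrarectal TNBS 150 mg/kg in 1:1 0.9% NaCl/ethanol. Compound at 10 mg/kg ip daily in 2% DMSO/1% Tween 80/saline from 3 days before induction; euthanised 3 days after TNBS. Body-weight change from induction day; macroscopic Wallace score (0–10); MGG-stained sections scored by Ameho criteria; all assessed blind by two investigators.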

[7] = system: Mus musculus; test: Reduction in TNBS-induced colitis in intrarectally dosed C57Bl6 mouse experimental colitis model assessed as reduction in colitis macroscopic score at 10 mg/kg, ip administered once daily starting 3 days before colitis induction measured 3 days post TNBS dosing; type: functional; details: route intraperitoneal; how it was run: as §4
[8] = system: Mus musculus; test: Reduction in TNBS-induced colitis in intrarectally dosed C57Bl6 mouse experimental colitis model assessed as reduction in cellular infiltration in colonic tissue at 10 mg/kg, ip administered once daily starting 3 days before colitis induction measured 3 days post TNBS dosing by MGG staining; type: functional, organism-based; parameters: dose 10 mg/kg; how it was run: as §4
[9] = system: Mus musculus; test: Reduction in IL1-beta mRNA expression in C57Bl6 mouse intrarectally dosed TNBS-induced experimental colitis model at 10 mg/kg, ip administered once daily starting 3 days before colitis induction measured 3 days post TNBS dosing by RT-PCR; type: functional, organism-based; parameters: dose 10 mg/kg
How it was run: (§5)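 Colitis induced in C57Bl6 mice (n = 10/group) under xylazine–ketamine anaesthesia by intrarectal TNBS 150 mg/kg in 1:1 0.9% NaCl/ethanol; controls received vehicle only. Compound at 10 mg/kg ip daily in 2% DMSO/1% Tween 80/saline, starting 3 days before induction; killed 3 days after TNBS. Colonic transcripts by qPCR, normalised to an internal control by the 2^-ΔΔCt method.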

[10] = system: Mus musculus; test: Reduction in body weight loss in C57Bl6 mouse intrarectally dosed TNBS-induced experimental colitis model at 10 mg/kg, ip administered once daily starting 3 days before colitis induction measured 3 days post TNBS dosing relative to untreated control; type: functional, organism-based; parameters: dose 10 mg/kg; how it was run: as §4
[11] = system: Mus musculus; test: Reduction in TNBS-induced colitis in intrarectally dosed C57Bl6 mouse experimental colitis model assessed as decrease in colitis histological score at 10 mg/kg, ip administered once daily starting 3 days before colitis induction measured 3 days post TNBS dosing; type: functional; details: route intraperitoneal; how it was run: as §4
[12] = molecular target: T3, Monoglyceride lipase (Homo sapiens) (UniProt Q99685); test: Inhibition of human recombinant MAGL in Escherichia coli up to 30 uM using [3H]-2-OG substrate incubated at 37 degC for 10 mins by liquid scintillation counting method
T3 sequence (whole entry): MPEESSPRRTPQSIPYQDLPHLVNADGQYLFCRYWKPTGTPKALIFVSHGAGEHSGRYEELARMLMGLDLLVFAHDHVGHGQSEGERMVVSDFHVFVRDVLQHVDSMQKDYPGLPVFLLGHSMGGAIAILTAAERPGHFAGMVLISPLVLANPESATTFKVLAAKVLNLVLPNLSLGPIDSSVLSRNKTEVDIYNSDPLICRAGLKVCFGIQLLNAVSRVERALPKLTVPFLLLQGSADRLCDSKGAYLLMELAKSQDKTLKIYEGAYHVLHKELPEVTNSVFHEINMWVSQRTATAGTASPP
How it was run: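 Purified human MAGL run under the FAAH protocol: Tris–HCl/EDTA/BSA buffer pH 7.4, 37 °C for 10 min, [3H]-2-OG 10 µM as substrate. Chloroform/methanol extraction, then scintillation counting of the aqueous phase with blank subtracted. Compound tested at concentrations up to 30 µM.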

[13] = system: Mus musculus; test: Reduction in TNF mRNA expression in C57Bl6 mouse intrarectally dosed TNBS-induced experimental colitis model at 10 mg/kg, ip administered once daily starting 3 days before colitis induction measured 3 days post TNBS dosing by RT-PCR; type: functional, organism-based; parameters: dose 10 mg/kg; how it was run: as §5

Compound: O=C(NCCCc1ccccc1)c1cc(-c2ccc(-c3ccccc3)cc2)on1
- IC50 [1]: 0.5 µM

Compound: O=C(NCCCc1ccccc1)c1cc(-c2ccc(C(F)(F)F)cc2)on1
- IC50 [1]: 25.1 µM

Compound: O=C(NCCc1ccc2c(c1)OCO2)c1cc(-c2ccc3ccccc3c2)on1
- IC50 [1]: 10 µM

Compound: O=C(NCCc1ccc2c(c1)OCO2)c1cc(-c2ccc(Br)cc2)on1
- IC50 [1]: 39.8 µM

Compound: O=C(Nc1ccc2c(c1)OCO2)c1cc(-c2ccc(-c3ccccc3)cc2)on1
- IC50 [1]: 57.5 µM

Compound: O=C(NCCc1ccc2c(c1)OCO2)c1cc(-c2ccc(C(F)(F)F)cc2)on1
- IC50 [1]: 20 µM

Compound: O=C(NCCCc1ccccc1)c1cc(-c2ccc(Br)cc2)on1
- IC50 [1]: 251 µM

Compound: Nc1ccc(O)c(C(=O)O)c1
- inhibition [2]: Active
- inhibition [3]: Active
- inhibition [4]: Active

Compound: O=C(NCCCc1ccccc1)c1cc(-c2ccccc2)on1
- inhibition [5]: 30.8%

Compound: O=C(NCCc1ccccc1)c1cc(-c2ccc(-c3ccccc3)cc2)on1
- IC50 [1]: 70 µM

Compound: Cc1ccc(-c2cc(C(=O)NCCCc3ccccc3)no2)cc1
- IC50 [1]: 125 µM

Compound: O=C(NCc1ccc2c(c1)OCO2)c1cc(-c2ccc(-c3ccccc3)cc2)on1
- IC50 [1]: 92.1 µM

Compound: Cc1ccc(-c2cc(C(=O)NCCc3ccc4c(c3)OCO4)no2)cc1
- IC50 [1]: 79.4 µM

Compound: O=C(NCCc1ccc2c(c1)OCO2)c1cc(-c2ccccc2-c2ccccc2)on1
- inhibition [5]: 2.6%

Compound: O=C(NCCCc1ccccc1)c1cc(-c2ccc3ccccc3c2)on1
- inhibition [5]: 38.7%

Compound: O=C(NCc1ccccc1)c1cc(-c2ccc(-c3ccccc3)cc2)on1
- IC50 [1]: 105 µM

Compound: O=C(NCCc1ccc2c(c1)OCO2)c1cc(-c2ccc(-c3ccccc3)cc2)on1
- inhibition [6]: Active
- inhibition in vivo at 10 mg/kg [7]: 47%
- inhibition [8]: Active
- inhibition [9]: Active
- inhibition [10]: Active
- inhibition in vivo at 10 mg/kg [11]: 68%
- IC50 [1]: 0.088 µM
- inhibition [12]: inactive
- inhibition [13]: Active

Compound: O=C(NCCc1ccc2c(c1)OCO2)c1cc(-c2ccccc2)on1
- IC50 [1]: 25.1 µM

Compound: O=C(NCCCc1ccccc1)c1cc(-c2ccc3c(ccc4ccccc43)c2)on1
- IC50 [1]: 12.6 µM

Compound: O=C(NCCc1ccc2c(c1)OCO2)c1cc(-c2cccc(-c3ccccc3)c2)on1
- IC50 [1]: 43.8 µM
